The record followed here is paper PMC7246176 (Nature chemical biology, 2020).

Assay [1] has as its system PATU-8902 cells. The assay can be described thus: Cell viability, ultra-low adherent 3D-spheroid culture, PATU-8902. Type of assay: cell-based, human. To be noted: read-out: PATU-8902 cells 3D spheroid culture IC50. The method, boiled down:
(§1)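 PATU-8988T and PATU-8902 cells were plated at 100 cells/well in 50 μL media, either adherent (2D) or in ultra-low attachment spheroid plates (3D), overnight. Test compound was pin-transferred and cells were incubated 120 h. Viability was read by CellTiter-Glo luminescence after 15 min at room temperature. Data were normalized to DMSO-treated wells per cell line and fitted.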

In the next assay the test system is PANFR0172_T2. The assay can be described thus: Patient-derived pancreatic organoid viability, PANFR0172_T2. It counts as cell-based, human. To be noted: read-out: PANFR0172_T2 3D organoid culture IC50. The essentials:
(§2)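 Patient-derived PDAC organoids were dissociated to single cells and plated at 1000 viable cells/well in complete organoid medium with 10% Matrigel, in ultra-low-attachment 384-well plates. After 24 h, compound was added by digital dispenser, then 7 days incubation. Read-out was CellTiter-Glo 3D luminescence after 1 h shaking at room temperature, normalized to DMSO wells for each culture.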

For the next assay, the system named is PANFR0029_T2. The assay can be described thus: Patient-derived pancreatic organoid viability, PANFR0029_T2. It counts as cell-based, human. Particulars: read-out: PANFR0029_T2 3D organoid culture IC50. The method, boiled down:
as §2

A further assay deals with PANFR0172_T4. The assay can be described thus: Patient-derived pancreatic organoid viability, PANFR0172_T4. Type of assay: cell-based, human. Particulars: read-out: PANFR0172_T4 3D organoid culture IC50. The method, boiled down: as §2
The next assay has as its system PANFR0172_T3. The assay can be described thus: Patient-derived pancreatic organoid viability, PANFR0172_T3. It counts as cell-based, human. To be noted: read-out: PANFR0172_T3 3D organoid culture IC50. The method, boiled down:
as §2

In assay [2] the test system is PATU-8988T cells. The assay can be described thus: Cell viability, ultra-low adherent 3D-spheroid culture, PATU-8988T. Type of assay: cell-based, human. To be noted: read-out: PATU-8988T cells 3D spheroid culture IC50, 120 h. The essentials:
(§3)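 PATU-8902 or PATU-8988T cells were plated at 100 cells/well and left overnight to adhere (2D plates) or to form spheroids (ultra-low-attachment 3D spheroid plates). Compound was pin-transferred, then 120 h incubation. Viability by CellTiter-Glo luminescence after 15 min at room temperature, normalized to DMSO-treated wells for each cell line.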

For assay [3], the system named is PATU-8988T cells. The assay can be described thus: Cell viability, 2D-adherent monolayer culture, PATU-8988T. It counts as cell-based, human. To be noted: read-out: PATU-8988T cells 2D monolayer culture IC50, 120 h. The essentials:
as §1

For assay [4], the system named is PATU-8902 cells. The assay can be described thus: Cell viability, 2D-adherent monolayer culture, PATU-8902. It counts as cell-based, human. To be noted: read-out: PATU-8902 cells 2D monolayer culture IC50. The method, boiled down:
as §3

The next assay concerns the target LRRK2 (Homo sapiens, UniProt Q5S007). The assay can be described thus: LRRK2 ADAPTA kinase assay. It counts as biochemical. To be noted: LRRK2 kinase assay IC50, ADAPTA; Table 1.
Assay [5] has as its target T1, DCLK1-Nluc in HCT116 cells (Homo sapiens, UniProt O15075).
T1 sequence (O15075 1-729 isoform O15075-2): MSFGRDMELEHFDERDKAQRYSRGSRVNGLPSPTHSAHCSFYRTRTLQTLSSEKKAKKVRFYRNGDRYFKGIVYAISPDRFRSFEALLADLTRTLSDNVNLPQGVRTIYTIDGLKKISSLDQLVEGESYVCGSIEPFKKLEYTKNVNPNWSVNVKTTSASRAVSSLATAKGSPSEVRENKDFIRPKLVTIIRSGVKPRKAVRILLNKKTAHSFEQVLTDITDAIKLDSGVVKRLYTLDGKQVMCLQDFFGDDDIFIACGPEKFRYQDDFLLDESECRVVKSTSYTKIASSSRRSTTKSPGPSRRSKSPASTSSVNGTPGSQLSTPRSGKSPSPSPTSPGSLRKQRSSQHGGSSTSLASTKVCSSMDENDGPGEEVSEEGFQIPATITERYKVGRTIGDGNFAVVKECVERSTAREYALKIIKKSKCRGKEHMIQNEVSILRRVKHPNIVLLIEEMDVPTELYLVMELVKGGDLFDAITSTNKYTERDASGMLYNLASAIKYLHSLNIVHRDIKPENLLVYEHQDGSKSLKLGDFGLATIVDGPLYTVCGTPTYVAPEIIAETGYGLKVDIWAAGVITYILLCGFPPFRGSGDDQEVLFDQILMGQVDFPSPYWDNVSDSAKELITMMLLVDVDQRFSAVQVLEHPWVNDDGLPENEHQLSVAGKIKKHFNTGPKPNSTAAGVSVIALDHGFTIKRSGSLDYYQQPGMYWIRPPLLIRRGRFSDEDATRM
The assay can be described thus: DCLK1 NanoBRET target engagement assay in HCT116 cells. Type of assay: cell-based. Background: BRET reads energy transfer from a luciferase to a nearby fluorophore.

The target in another assay is T2, DCLK1 (Homo sapiens, UniProt O15075).
T2 sequence (O15075 1-740): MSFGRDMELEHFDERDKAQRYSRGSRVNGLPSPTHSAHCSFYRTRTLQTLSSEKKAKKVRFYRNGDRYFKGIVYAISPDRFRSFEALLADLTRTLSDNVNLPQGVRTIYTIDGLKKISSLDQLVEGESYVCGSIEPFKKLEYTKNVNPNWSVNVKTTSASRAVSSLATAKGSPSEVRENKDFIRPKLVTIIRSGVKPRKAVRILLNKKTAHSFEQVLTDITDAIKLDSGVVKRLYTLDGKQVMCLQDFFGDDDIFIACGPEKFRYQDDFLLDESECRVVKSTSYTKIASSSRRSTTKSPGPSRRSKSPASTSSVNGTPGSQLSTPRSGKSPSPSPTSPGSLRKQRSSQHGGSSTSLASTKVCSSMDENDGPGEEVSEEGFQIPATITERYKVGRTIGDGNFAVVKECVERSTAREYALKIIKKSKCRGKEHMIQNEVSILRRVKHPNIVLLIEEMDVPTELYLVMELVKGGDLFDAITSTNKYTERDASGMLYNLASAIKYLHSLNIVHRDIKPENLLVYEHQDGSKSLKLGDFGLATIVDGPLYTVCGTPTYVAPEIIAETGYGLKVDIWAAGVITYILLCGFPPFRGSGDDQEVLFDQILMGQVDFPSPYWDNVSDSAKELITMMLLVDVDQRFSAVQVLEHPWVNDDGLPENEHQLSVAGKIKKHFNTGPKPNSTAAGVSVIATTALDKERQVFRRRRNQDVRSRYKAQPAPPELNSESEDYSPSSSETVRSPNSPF
The assay can be described thus: 33P-ATP DCLK1 kinase assay. Type of assay: biochemical. Particulars: DCLK1 kinase assay IC50, 33P-ATP; ATP 50 μM (Km).

The next assay deals with T3, DCLK2 (Homo sapiens, UniProt Q8N568).
T3 sequence (Q8N568 1-766): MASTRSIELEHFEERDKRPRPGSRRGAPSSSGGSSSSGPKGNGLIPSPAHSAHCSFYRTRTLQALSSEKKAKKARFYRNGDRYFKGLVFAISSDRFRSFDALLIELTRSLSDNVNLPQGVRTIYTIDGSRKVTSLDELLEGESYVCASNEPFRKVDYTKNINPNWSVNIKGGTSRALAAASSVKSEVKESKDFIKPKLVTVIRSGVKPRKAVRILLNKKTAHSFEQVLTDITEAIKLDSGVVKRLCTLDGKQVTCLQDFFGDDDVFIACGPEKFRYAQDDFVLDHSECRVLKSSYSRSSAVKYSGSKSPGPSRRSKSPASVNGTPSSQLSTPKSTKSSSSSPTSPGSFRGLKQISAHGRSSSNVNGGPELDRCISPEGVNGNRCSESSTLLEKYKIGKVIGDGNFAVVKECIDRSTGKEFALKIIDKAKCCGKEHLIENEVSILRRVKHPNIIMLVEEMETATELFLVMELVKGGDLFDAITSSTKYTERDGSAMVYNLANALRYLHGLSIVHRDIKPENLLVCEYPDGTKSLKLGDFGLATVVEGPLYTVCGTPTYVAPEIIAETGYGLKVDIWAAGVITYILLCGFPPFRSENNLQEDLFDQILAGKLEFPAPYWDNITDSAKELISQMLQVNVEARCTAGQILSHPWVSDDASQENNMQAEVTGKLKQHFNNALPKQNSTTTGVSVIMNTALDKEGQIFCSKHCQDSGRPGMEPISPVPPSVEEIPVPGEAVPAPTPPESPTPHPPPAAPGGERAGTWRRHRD
The assay can be described thus: DCLK2 KINOMEscan binding assay. The method, boiled down:
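KINOMEscan competition binding run by a contract lab. Test compound in 12-point dose response, top concentration 10 μM. Values are the mean of n = 2 biologically independent samples.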

Another assay concerns DCLK1 protein levels. The assay can be described thus: DCLK1 protein levels by immunoblot in PDAC cells. It counts as cell-based, human. To be noted: after 48 h, PATU-8988T and PATU-8902 cells.
A further assay relates to FKBP12^F36V-KRAS^G12V. The assay can be described thus: KRAS G12V degradation by immunoblot in FKBP12F36V-KRASG12V. Particulars: KRAS^−/− cells. Type of assay: cell-based, human. (In general: Immunoblotting shows a protein as a band on a membrane.)
Where [6] appears, read: viability, 7 d, P.R. = partial response.

Like-named read-outs stand apart in the source and are kept apart here.

LRRK2, sequence (Q5S007 whole entry): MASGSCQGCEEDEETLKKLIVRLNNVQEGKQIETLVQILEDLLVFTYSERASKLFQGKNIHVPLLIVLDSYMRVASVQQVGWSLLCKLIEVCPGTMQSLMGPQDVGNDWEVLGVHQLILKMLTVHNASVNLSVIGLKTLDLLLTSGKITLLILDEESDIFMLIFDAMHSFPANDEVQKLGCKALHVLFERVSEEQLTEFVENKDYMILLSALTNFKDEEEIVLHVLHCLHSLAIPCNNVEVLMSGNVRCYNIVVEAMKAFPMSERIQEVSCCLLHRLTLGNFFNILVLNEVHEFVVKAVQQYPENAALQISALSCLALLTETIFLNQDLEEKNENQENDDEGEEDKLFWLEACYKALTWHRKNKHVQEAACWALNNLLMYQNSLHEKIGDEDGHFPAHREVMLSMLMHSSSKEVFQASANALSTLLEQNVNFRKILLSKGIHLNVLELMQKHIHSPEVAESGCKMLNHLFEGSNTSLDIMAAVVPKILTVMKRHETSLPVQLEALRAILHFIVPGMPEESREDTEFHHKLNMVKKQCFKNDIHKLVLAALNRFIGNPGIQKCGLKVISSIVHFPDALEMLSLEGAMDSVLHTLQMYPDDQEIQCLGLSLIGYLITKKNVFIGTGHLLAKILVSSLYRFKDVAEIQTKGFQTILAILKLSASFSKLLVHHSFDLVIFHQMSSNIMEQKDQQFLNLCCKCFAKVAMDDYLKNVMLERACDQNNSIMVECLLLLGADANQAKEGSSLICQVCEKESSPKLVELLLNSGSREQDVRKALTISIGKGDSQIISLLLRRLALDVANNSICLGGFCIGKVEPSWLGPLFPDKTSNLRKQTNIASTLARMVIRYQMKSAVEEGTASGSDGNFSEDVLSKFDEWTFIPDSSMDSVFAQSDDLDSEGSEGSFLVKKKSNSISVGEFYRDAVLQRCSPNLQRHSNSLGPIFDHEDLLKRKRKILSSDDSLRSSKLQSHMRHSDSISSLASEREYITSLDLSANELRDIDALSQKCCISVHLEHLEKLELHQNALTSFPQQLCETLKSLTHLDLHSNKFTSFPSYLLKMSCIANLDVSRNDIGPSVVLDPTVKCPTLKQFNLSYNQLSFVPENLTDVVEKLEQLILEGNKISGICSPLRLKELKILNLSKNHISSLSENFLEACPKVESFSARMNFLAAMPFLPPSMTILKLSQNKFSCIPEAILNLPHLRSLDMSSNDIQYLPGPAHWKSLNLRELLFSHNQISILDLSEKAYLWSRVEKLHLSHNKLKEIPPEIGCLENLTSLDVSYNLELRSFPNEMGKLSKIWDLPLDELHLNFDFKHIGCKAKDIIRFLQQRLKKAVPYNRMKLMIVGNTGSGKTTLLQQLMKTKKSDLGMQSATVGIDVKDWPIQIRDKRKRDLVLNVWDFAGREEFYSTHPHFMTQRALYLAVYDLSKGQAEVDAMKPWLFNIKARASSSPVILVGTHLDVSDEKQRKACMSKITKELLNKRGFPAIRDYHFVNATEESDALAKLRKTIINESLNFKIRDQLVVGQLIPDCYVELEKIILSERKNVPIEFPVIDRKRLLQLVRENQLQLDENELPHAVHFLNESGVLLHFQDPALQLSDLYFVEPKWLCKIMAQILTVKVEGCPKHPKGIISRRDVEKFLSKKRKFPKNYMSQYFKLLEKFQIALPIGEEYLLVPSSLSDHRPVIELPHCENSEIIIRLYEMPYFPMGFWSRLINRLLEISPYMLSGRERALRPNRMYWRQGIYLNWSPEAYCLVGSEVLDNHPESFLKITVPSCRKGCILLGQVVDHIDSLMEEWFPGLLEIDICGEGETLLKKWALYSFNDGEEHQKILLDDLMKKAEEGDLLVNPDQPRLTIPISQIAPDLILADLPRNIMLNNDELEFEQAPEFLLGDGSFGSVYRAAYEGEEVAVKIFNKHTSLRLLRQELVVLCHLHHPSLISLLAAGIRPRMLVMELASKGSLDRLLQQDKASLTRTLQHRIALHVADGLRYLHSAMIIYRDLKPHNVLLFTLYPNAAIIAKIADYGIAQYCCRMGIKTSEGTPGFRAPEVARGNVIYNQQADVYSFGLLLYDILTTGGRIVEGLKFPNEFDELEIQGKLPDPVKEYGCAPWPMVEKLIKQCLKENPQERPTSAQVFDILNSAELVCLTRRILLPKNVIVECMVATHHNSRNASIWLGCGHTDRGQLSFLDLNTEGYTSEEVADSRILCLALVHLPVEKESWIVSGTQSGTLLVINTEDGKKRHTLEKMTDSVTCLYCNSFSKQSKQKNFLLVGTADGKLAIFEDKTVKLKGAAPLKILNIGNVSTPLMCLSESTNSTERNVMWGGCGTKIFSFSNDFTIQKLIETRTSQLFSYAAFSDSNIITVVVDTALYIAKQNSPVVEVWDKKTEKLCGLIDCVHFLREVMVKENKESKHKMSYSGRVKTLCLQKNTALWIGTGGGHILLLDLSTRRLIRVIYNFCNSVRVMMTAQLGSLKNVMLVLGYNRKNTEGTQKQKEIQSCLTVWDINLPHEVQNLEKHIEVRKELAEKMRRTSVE

For orientation: IC50 means the point on the concentration scale where inhibition reaches its midpoint. Turning to `Cc1sc2c(c1C)C(c1ccc(Cl)cc1)=N[C@@H](CC(=O)OC(C)(C)C)c1nnc(C)n1-2` [JQ1], the IC50 in the assay on PATU-8902 cells [1] (cell viability, 120 h, P.R. = partial response) is above 1000 nM; with PANFR0172_T2 (setting [6]), above 1000 nM; with PANFR0029_T2 (viability, 7 d, DCLK1-negative organoids) it was 363 nM; in the assay on PANFR0172_T4 (setting [6]), above 1000 nM; with PANFR0172_T3 (setting [6]), above 1000 nM; with PATU-8988T cells [2] (cell viability), 111 nM. Moreover, the IC50 in the assay with PATU-8988T cells [3] (cell viability, P.R. = partial response) turned out to be 67.4 nM; in the assay on PATU-8902 cells [4] (cell viability, 120 h), 1810 nM.
In the case of `COc1cc(C(=O)N2CCC(N3CCN(C)CC3)CC2)ccc1Nc1ncc2c(n1)N(C)c1ccccc1C(=O)N2C` [LRRK2-IN-1], the IC50 with PATU-8902 cells [1] (Homo sapiens, PaTu 8902, 120 h) is above 1000 nM; with PANFR0172_T2 (Homo sapiens, 168 h), 1340 nM; on LRRK2, 4.1 nM; with PANFR0172_T4 (Homo sapiens, 168 h), above 20000 nM; in the assay with PANFR0172_T3 (Homo sapiens, 168 h) it was 1500 nM; with PATU-8988T cells [2] (Homo sapiens, PaTu 8988t), 1870 nM. For the same compound, the IC50 is 400 nM in [5]; 1150 nM in the assay with PATU-8988T cells [3] (Homo sapiens, PaTu 8988t); 55 nM against DCLK1; 9.9 nM on DCLK2; above 20000 nM with PATU-8902 cells [4] (Homo sapiens, PaTu 8902, 120 h).
Turning to `CC(=O)Nc1cccc(-n2c(=O)n(C3CC3)c(=O)c3c(Nc4ccc(I)cc4F)n(C)c(=O)c(C)c32)c1` [Trametinib], the “effect on DCLK1 protein levels” value with DCLK1 protein levels is “diminished DCLK1 protein levels”. Also, the IC50 is below 0.63 nM in the assay with PATU-8902 cells [1] (Homo sapiens, PaTu 8902, 120 h); 791 nM with PANFR0172_T2 (Homo sapiens, 168 h); 185 nM in the assay with PANFR0029_T2 (Homo sapiens, 168 h); above 20000 nM with PANFR0172_T4 (Homo sapiens, 168 h); 1180 nM in the assay with PANFR0172_T3 (Homo sapiens, 168 h); 1 nM in the assay on PATU-8988T cells [2] (Homo sapiens, PaTu 8988t). Besides, the IC50 in the assay on PATU-8988T cells [3] (Homo sapiens, PaTu 8988t) was 60 nM; in the assay with PATU-8902 cells [4] (Homo sapiens, PaTu 8902, 120 h), 4.89 nM.
As for `CC[C@H](C(=O)N1CCCC[C@H]1C(=O)O[C@H](CCc1ccc(OC)c(OC)c1)c1ccccc1OCC(=O)NCCCCCCOc1cccc2c1C(=O)N(C1CCC(=O)NC1=O)C2=O)c1cc(OC)c(OC)c(OC)c1` (some centres unmarked) [dTAG-13], the “time to initiation of KRAS^G12V degradation” value in the assay with FKBP12^F36V-KRAS^G12V was at most 1 h.
